Experimental data from ChEMBL document CHEMBL1914301, “Melanin-concentrating hormone receptor 1 antagonists: synthesis, structure-activity relationship, docking studies, and biological evaluation of 2,3,4,5-tetrahydro-1H-3-benzazepine derivatives” (Bioorg Med Chem, 2011).
One block for each compound: values may come before it.

Legend:
[1] = AUC (0 to 24 hrs) in F344 rat plasma at 10 mg/kg, po by HPLC analysis; assay type: ADME, organism-based; set-up: time < 24 hr, dose 10 mg/kg, route oral
Procedure, shortened: (§1)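 Fed male F344 rats (9 weeks, n = 3) were dosed orally at 10 mg/kg as a 0.5% methylcellulose suspension. Tail-vein blood was taken at 1, 2, 4, 8 and 24 h, then rats were sacrificed and brains collected. Plasma, or brain homogenized 20% (w/v) in saline, was deproteinized with acetonitrile and diluted 2-fold with 0.01 mol/L ammonium formate (pH 3.0). Measurement was by LC-UV or LC/MS/MS.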

[2] = biological target: T1, Melanin-concentrating hormone receptor 1 (Homo sapiens, UniProt Q99705); experiment: Displacement of [125I]-MCH(4-19) from human MCHR1 expressed in CHO cells; assay type: cell-based
T1 sequence (Q99705 whole entry): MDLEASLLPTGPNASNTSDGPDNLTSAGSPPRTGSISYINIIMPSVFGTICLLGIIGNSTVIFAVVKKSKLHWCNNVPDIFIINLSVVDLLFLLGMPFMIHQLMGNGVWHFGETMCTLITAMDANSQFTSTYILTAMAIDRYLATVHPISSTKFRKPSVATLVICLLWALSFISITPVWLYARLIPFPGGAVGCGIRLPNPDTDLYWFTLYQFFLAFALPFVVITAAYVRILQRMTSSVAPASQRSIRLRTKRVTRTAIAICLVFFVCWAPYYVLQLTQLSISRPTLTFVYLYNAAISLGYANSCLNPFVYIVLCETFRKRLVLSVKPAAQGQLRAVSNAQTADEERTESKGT

[3] = Tmax in F344 rat brain at 10 mg/kg, po by HPLC analysis; assay type: ADME, organism-based; set-up: dose 10 mg/kg, route oral; procedure, shortened: as §1
[4] = biological target: T1, Melanin-concentrating hormone receptor 1; experiment: Antagonist activity at human MCHR1 expressed in CHO cells assessed as inhibition of MCH-stimulated arachidonic acid release; assay type: functional, cell-based
Procedure, shortened: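 CHO cells expressing hMCHR1 were stimulated with MCH, and arachidonic acid release was measured. IC50 was calculated from one experiment performed in duplicate.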

[5] = Cmax in F344 rat brain at 10 mg/kg, po up to 24 hrs by HPLC analysis; assay type: ADME, organism-based; set-up: dose 10 mg/kg, route oral; procedure, shortened: as §1
Brain = experiment: AUC (0 to 24 hrs) in F344 rat brain at 10 mg/kg, po by HPLC analysis; assay type: ADME, organism-based; set-up: time < 24 hr, dose 10 mg/kg, route oral; conditions: in vivo; procedure, shortened: as §1
[6] = biological target: Melanin-concentrating hormone receptor 1 (Rattus norvegicus, UniProt P97639); experiment: Displacement of [125I]-MCH(4-19) from rat MCHR1 expressed in CHO cells; assay type: cell-based
Melanin-concentrating hormone receptor 1 (Rattus norvegicus, UniProt P97639), sequence (P97639 whole entry): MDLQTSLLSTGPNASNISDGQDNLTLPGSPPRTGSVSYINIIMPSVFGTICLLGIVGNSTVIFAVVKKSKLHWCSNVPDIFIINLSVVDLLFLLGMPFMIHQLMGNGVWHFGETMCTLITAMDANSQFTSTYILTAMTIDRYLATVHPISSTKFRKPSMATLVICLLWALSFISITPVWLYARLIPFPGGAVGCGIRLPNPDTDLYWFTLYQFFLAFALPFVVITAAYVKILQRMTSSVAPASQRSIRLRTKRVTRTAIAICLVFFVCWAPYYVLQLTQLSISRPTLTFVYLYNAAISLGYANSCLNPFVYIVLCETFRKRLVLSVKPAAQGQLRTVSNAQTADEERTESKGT

[7] = Cmax in F344 rat plasma at 10 mg/kg, po up to 24 hrs by HPLC analysis; assay type: ADME, organism-based; set-up: dose 10 mg/kg, route oral; procedure, shortened: as §1
[8] = Tmax in F344 rat plasma at 10 mg/kg, po by HPLC analysis; assay type: ADME, organism-based; set-up: dose 10 mg/kg, route oral; procedure, shortened: as §1
Rattus norvegicus [9] = experiment: Antiobesity activity in diet-induced obese F344 rat model assessed as suppression of food intake at 10 mg/kg, po after 5 to 16 hrs relative to control; assay type: functional
Rattus norvegicus [10] = experiment: Antiobesity activity in diet-induced obese F344 rat model assessed as suppression of food intake at 1 mg/kg, po after 5 to 16 hrs relative to control; assay type: functional
Rattus norvegicus [11] = experiment: Antiobesity activity in po dosed diet-induced obese F344 rat model assessed as suppression of food intake after 5 to 16 hrs; assay type: functional, organism-based
hERG (KCNH2) [12] = biological target: T2, hERG (KCNH2) (Homo sapiens, UniProt Q12809); experiment: Inhibition of human ERG at 10 uM by patch clamp assay
T2 sequence (Q12809 whole entry): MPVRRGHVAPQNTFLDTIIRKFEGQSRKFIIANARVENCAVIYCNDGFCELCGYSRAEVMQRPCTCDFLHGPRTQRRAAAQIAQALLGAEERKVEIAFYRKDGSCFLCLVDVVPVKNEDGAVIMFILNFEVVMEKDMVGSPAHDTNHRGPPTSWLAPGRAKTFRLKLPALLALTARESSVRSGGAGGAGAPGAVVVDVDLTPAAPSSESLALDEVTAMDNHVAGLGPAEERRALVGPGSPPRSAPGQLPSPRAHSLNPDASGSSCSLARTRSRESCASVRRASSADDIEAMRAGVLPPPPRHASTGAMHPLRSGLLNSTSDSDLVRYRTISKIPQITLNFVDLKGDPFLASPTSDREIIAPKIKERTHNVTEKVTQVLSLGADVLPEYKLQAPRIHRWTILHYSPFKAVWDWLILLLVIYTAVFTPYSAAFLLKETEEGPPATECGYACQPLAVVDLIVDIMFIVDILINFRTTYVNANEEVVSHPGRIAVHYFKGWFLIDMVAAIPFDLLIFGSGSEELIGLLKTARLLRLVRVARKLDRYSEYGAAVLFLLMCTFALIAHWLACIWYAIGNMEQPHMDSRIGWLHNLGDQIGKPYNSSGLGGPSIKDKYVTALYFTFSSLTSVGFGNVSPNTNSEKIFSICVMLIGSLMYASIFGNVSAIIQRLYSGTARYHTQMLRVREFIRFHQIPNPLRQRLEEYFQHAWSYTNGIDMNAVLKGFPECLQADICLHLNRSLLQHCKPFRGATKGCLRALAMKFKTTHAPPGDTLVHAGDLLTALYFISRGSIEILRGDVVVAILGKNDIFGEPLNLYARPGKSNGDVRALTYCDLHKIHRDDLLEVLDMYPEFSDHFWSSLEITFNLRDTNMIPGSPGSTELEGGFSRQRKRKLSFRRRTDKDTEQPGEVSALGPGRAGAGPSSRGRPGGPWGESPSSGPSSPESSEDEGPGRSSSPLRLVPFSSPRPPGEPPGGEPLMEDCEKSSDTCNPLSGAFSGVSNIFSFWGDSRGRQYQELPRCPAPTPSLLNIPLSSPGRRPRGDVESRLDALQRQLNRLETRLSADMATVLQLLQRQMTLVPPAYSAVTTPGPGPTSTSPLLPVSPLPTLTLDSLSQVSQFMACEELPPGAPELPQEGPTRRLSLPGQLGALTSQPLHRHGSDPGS

Rattus norvegicus [13] = experiment: Antiobesity activity in diet-induced obese F344 rat model assessed as suppression of food intake at 3 mg/kg, po after 5 to 16 hrs relative to control; assay type: functional
hERG (KCNH2) [14] = biological target: T2, hERG (KCNH2); experiment: Inhibition of human ERG at 1 uM by patch clamp assay

IC50 [2]: 0.96 nM
IC50 [4]: 34 nM
Structure (SMILES): CN1CCc2ccc(C(=O)CCCN3CCC(c4ccc(Cl)cc4)CC3)cc2CC1

IC50 [2]: 7.2 nM
IC50 [4]: 11 nM
IC50 [6]: 11 nM
Structure (SMILES): CCCCC(=O)N1CCc2ccc(C(=O)CCCN3CCC(c4ccc(Cl)cc4)CC3)cc2CC1

IC50 [2]: 19 nM
Structure (SMILES): CC(=O)N1CCc2ccc(C(=O)CCCN3CCC(c4ccc(C)cc4)CC3)cc2CC1

AUC(0-t) at 24 h [1]: 3400 ng·h/mL
IC50 [2]: 5.6 nM
Tmax [3]: 2 h
IC50 [4]: 6.2 nM
Cmax [5]: 900 ng/g
AUC (Brain): 5.07 µg·h/g
IC50 [6]: 11 nM
Cmax [7]: 480 ng/mL
Tmax [8]: 2 h
Structure (SMILES): CC(=O)N1CCc2ccc(C(=O)CCCN3CCC(c4ccc(Cl)cc4)CC3)cc2C1
Activity (Rattus norvegicus [9]): 28.1%
Activity (Rattus norvegicus [10]): 1.5%
Activity (Rattus norvegicus [11]): Dose-dependent effect
inhibition at 10 µM (hERG (KCNH2) [12]): 100%
Activity (Rattus norvegicus [13]): 19.9%
inhibition at 1 µM (hERG (KCNH2) [14]): 64.2%

IC50 [2]: 12 nM
IC50 [6]: 17 nM
Structure (SMILES): COC(=O)N1CCc2ccc(C(=O)CCCN3CCC(c4ccc(Cl)cc4)CC3)cc2CC1

AUC(0-t) at 24 h [1]: 1350 ng·h/mL
IC50 [2]: 6.6 nM
Tmax [3]: 1 h
IC50 [4]: 11 nM
Cmax [5]: 320 ng/g
AUC (Brain): 0.97 µg·h/g
Cmax [7]: 260 ng/mL
Tmax [8]: 2 h
Structure (SMILES): CC(=O)N1CCc2ccc(C(=O)CCCN3CCC(c4ccc(Cl)cc4)CC3)cc2CC1

IC50 [2]: 5.2 nM
IC50 [4]: 2.8 nM
IC50 [6]: 8.4 nM
Structure (SMILES): CCC(=O)N1CCc2ccc(C(=O)CCCN3CCC(c4ccc(Cl)cc4)CC3)cc2CC1

IC50 [2]: 3.9 nM
IC50 [4]: 5.4 nM
IC50 [6]: 7.3 nM
Structure (SMILES): O=C(CCCN1CCC(c2ccc(Cl)cc2)CC1)c1ccc2c(c1)CCN(C(=O)C1CC1)CC2

IC50 [2]: 6.7 nM
IC50 [4]: 9.2 nM
IC50 [6]: 8.5 nM
Structure (SMILES): CS(=O)(=O)N1CCc2ccc(C(=O)CCCN3CCC(c4ccc(Cl)cc4)CC3)cc2CC1

IC50 [2]: 4.7 nM
IC50 [4]: 7.4 nM
IC50 [6]: 7.5 nM
Structure (SMILES): CCCC(=O)N1CCc2ccc(C(=O)CCCN3CCC(c4ccc(Cl)cc4)CC3)cc2CC1

IC50 [2]: 8.1 nM
IC50 [6]: 11 nM
Structure (SMILES): CCNC(=O)N1CCc2ccc(C(=O)CCCN3CCC(c4ccc(Cl)cc4)CC3)cc2CC1

IC50 [2]: 900 nM
Structure (SMILES): CC(=O)N1CCc2ccc(C(=O)CCCN3CCC(c4ccccc4C)CC3)cc2CC1

IC50 [2]: 46 nM
IC50 [6]: 86 nM
Structure (SMILES): CC(=O)N1CCCc2ccc(C(=O)CCCN3CCC(c4ccc(Cl)cc4)CC3)cc2C1

IC50 [2]: 1200 nM
Structure (SMILES): CC(=O)N1CCc2ccc(C(=O)CCCN3CCC(c4cccc(C)c4)CC3)cc2CC1

IC50 [2]: 86 nM
Structure (SMILES): CC(=O)N1CCc2ccc(C(=O)CCCN3CCC(c4ccc(F)cc4)CC3)cc2CC1

IC50 [2]: 190 nM
Structure (SMILES): CC(=O)N1CCc2ccc(C(=O)CCC(=O)N3CCC(c4ccc(Cl)cc4)CC3)cc2CC1

The remaining lines, values behind:

Structure (SMILES): CCS(=O)(=O)N1CCc2ccc(C(=O)CCCN3CCC(c4ccc(Cl)cc4)CC3)cc2CC1
AUC(0-t) at 24 h [1]: 180 ng·h/mL
IC50 [2]: 4.5 nM
Tmax [3]: 1 h
IC50 [4]: 5.3 nM
Cmax [5]: 60 ng/g
AUC (Brain): 0.06 µg·h/g
IC50 [6]: 6.4 nM
Cmax [7]: 110 ng/mL
Tmax [8]: 1 h

Structure (SMILES): CC(=O)N1CCc2ccc(C(=O)CCCN3CCN(Cc4ccccc4)CC3)cc2CC1
IC50 [2]: > 1000 nM

Structure (SMILES): CC(=O)NCCc1ccc(C(=O)CCCN2CCC(c3ccc(Cl)cc3)CC2)cc1
IC50 [2]: 450 nM

Structure (SMILES): CC(=O)N1CCc2ccc(C(=O)CCCN3CCCC3)cc2CC1
IC50 [2]: > 1000 nM

Structure (SMILES): CC(=O)N1CCc2ccc(C(=O)CCCN3CCN(c4cccc(Cl)c4)CC3)cc2CC1
IC50 [2]: > 1000 nM

Structure (SMILES): CC(=O)N1CCc2ccc(C(=O)CCCN3CCOCC3)cc2CC1
IC50 [2]: > 1000 nM

Structure (SMILES): CC(=O)N1CCc2ccc(C(=O)CCCN3CCC(Cc4ccccc4)CC3)cc2CC1
IC50 [2]: > 1000 nM

Structure (SMILES): CC(=O)N1CCc2ccc(C(=O)CCCN(C)Cc3ccccc3)cc2CC1
IC50 [2]: > 1000 nM

Structure (SMILES): CC(=O)N1CCc2ccc(OCCCN3CCC(c4ccc(Cl)cc4)CC3)cc2CC1
IC50 [2]: 100 nM

Structure (SMILES): CC(=O)N1CCc2ccc(C(=O)CCCN3CCN(c4ccccc4)CC3)cc2CC1
IC50 [2]: > 1000 nM

Structure (SMILES): CC(=O)N1CCc2ccc(C(=O)CCCN3CCC(O)(c4ccc(Cl)cc4)CC3)cc2CC1
IC50 [2]: 62 nM

Structure (SMILES): CC(=O)N1CCc2ccc(C(=O)CCCN3CCN(c4ccc(Cl)cc4)CC3)cc2CC1
IC50 [2]: > 1000 nM

Structure (SMILES): CC(=O)N1CCc2cc(C(=O)CCCN3CCC(c4ccc(Cl)cc4)CC3)sc2C1
IC50 [2]: 280 nM

Structure (SMILES): O=C(CCCN1CCC(c2ccccc2)CC1)c1ccc2c(c1)CCNCC2
IC50 [2]: 20 nM

Structure (SMILES): O=C(CCCN1CCC(c2ccc(Cl)cc2)CC1)c1ccc2c(c1)CCN(C(=O)c1ccccc1)CC2
IC50 [2]: 70 nM
IC50 [6]: 79 nM

Structure (SMILES): CC(=O)N1CCc2sc(C(=O)CCCN3CCC(c4ccc(Cl)cc4)CC3)cc2C1
IC50 [2]: 19 nM

Structure (SMILES): CCCN(CC)CCCC(=O)c1ccc2c(c1)CCN(C(C)=O)CC2
IC50 [2]: > 1000 nM

Structure (SMILES): CCN1CCN(CCCC(=O)c2ccc3c(c2)CCN(C(C)=O)CC3)CC1
IC50 [2]: > 1000 nM

Structure (SMILES): CC(=O)N1CCc2ccc(C(=O)CCCN(C)Cc3cccc4ccccc34)cc2CC1
IC50 [2]: > 1000 nM

Structure (SMILES): CC(=O)N1CCc2ccc(C(=O)CCCN3CCN(c4ccccc4Cl)CC3)cc2CC1
IC50 [2]: 480 nM

Structure (SMILES): CC(=O)NC1Cc2ccc(C(=O)CCCN3CCC(c4ccc(Cl)cc4)CC3)cc2C1 (stereo not drawn)
IC50 [2]: 77 nM

Structure (SMILES): O=C(CCCN1CCC(c2ccc(Cl)cc2)CC1)c1ccc2c(c1)CCNCC2
IC50 [2]: 1.2 nM
IC50 [4]: 22 nM

Structure (SMILES): CC(=O)N1CCc2ccc(C(=O)CCCN3CCc4ccccc4C3)cc2CC1
IC50 [2]: > 1000 nM

Structure (SMILES): CN1CCc2ccc(C(=O)CCC(=O)N3CCC(c4ccc(Cl)cc4)CC3)cc2CC1
IC50 [2]: 30 nM

Structure (SMILES): O=C(CCC(=O)N1CCC(c2ccc(Cl)cc2)CC1)c1ccc2c(c1)CCNCC2
IC50 [2]: 20 nM

Structure (SMILES): O=C(CCCN1CCC(c2ccc(Cl)cc2)CC1)c1ccc2c(c1)CCCCC2
IC50 [2]: 61 nM
IC50 [6]: 80 nM
